Source: ChEMBL document CHEMBL1129431, “Derivatives of (R)- and (S)-5-fluoro-8-hydroxy-2-(dipropylamino)tetralin: synthesis and interactions with 5-HT1A receptors” (J Med Chem, 1996)
Several values for one entry are separate records, joined by “and”; a condition that tells them apart may be missing. Equal entries are not always repeated.

Experiments:
[1] = biological target: T1, 5-hydroxytryptamine receptor 1A (Rattus norvegicus, UniProt P19327); assay: Binding affinity against rat hippocampal 5-hydroxytryptamine 1A (5-HT1A) receptor determined using [3H]8-OH-DPAT as radioligand; format: tissue-based, Hippocampus
T1 sequence (P19327 whole entry): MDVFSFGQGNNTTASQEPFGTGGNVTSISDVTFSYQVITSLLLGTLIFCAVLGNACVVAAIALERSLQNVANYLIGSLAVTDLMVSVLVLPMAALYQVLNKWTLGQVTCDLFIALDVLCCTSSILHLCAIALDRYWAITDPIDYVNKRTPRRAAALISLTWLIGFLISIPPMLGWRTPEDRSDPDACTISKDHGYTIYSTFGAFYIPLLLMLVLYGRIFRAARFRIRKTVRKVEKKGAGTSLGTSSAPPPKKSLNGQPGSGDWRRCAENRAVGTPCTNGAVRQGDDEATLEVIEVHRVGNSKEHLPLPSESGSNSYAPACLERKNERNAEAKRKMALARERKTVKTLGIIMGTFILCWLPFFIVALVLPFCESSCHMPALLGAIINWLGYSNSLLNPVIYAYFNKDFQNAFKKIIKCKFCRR

[2] = biological target: T2, 5-hydroxytryptamine receptor 1A (Rattus norvegicus) (UniProt P19327); assay: Effect on 5-hydroxytryptamine 1A receptor mediated inhibition of VIP-stimulated cAMP production at dose of 0.1 uM + 1 uM 5-HT.; format: functional; conditions: values are per cent of control
T2 sequence (whole entry): T1 sequence (P19327 whole entry)
Summary of the method: (§1)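 GH4ZD10 cells expressing rat 5-HT1A receptors were detached with EBSS plus 1 mM EDTA and resuspended to ~1×10^7 cells/mL in Ham's F10 with 0.01% ascorbic acid and 0.1 mM IBMX. After 1 h preincubation at 37 °C they were diluted to 0.8-1.5×10^6 cells/mL, then incubated 20 min at 37 °C with VIP (39 nM final) plus compound, alone or with 5-HT, in duplicate. The reaction was stopped by boiling. cAMP was measured in triplicate by protein-binding assay and expressed as % of the VIP-stimulated response.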

[3] = biological target: T2, 5-hydroxytryptamine receptor 1A (Rattus norvegicus); assay: Effect against 5-hydroxytryptamine 1A receptor mediated inhibition of VIP-stimulated cAMP production at 0.1 uM dose; format: functional; conditions: values are per cent of control; summary of the method: as §1
[4] = biological target: T2, 5-hydroxytryptamine receptor 1A (Rattus norvegicus); assay: Effect on 5-hydroxytryptamine 1A receptor mediated inhibition of VIP-stimulated cAMP production at dose of 1 uM; format: functional; conditions: values are per cent of control; summary of the method: as §1
[5] = biological target: T2, 5-hydroxytryptamine receptor 1A (Rattus norvegicus); assay: Effect on 5-hydroxytryptamine 1A receptor mediated inhibition of VIP-stimulated cAMP production at dose of 10 uM; format: functional; conditions: values are per cent of control; summary of the method: as §1
[6] = biological target: T2, 5-hydroxytryptamine receptor 1A (Rattus norvegicus); assay: Effect on 5-hydroxytryptamine 1A receptor mediated inhibition of VIP-stimulated cAMP production at dose of 1 uM+ 10 uM 5-HT.; format: functional; conditions: values are per cent of control; summary of the method: as §1
[7] = biological target: T2, 5-hydroxytryptamine receptor 1A (Rattus norvegicus); assay: (§2) Effect on 5-hydroxytryptamine 1A receptor mediated inhibition of VIP-stimulated cAMP production at dose of 1 uM+ 50 uM 5-HT.; format: functional; conditions: values are per cent of control
Summary of the method: (§3)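 GH4ZD10 cells expressing rat 5-HT1A receptors, detached with EDTA-supplemented Ca/Mg-free EBSS and resuspended in Ham's F10 with 0.01% ascorbic acid and 0.1 mM IBMX. Preincubated 1 h at 37 °C, then 0.8-1.5×10^6 cells/mL incubated 20 min at 37 °C with VIP (39 nM final) plus compounds. Duplicate samples stopped by boiling. cAMP measured in triplicate by protein-binding assay. Results are given as % of the VIP-stimulated response.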

[8] = biological target: T2, 5-hydroxytryptamine receptor 1A (Rattus norvegicus); conditions: 1 uM
[9] = biological target: T2, 5-hydroxytryptamine receptor 1A (Rattus norvegicus); assay: Effect on 5-hydroxytryptamine 1A receptor mediated inhibition of VIP-stimulated cAMP production at dose of 30 uM; format: functional; conditions: values are per cent of control; summary of the method: as §1
[10] = biological target: T2, 5-hydroxytryptamine receptor 1A (Rattus norvegicus); conditions: 0.1 uM
[11] = biological target: T2, 5-hydroxytryptamine receptor 1A (Rattus norvegicus); assay: Effect on 5-hydroxytryptamine 1A receptor mediated inhibition of VIP-stimulated cAMP production at dose of 0.05 uM; format: functional; conditions: values are per cent of control; summary of the method: as §3
[12] = biological target: T2, 5-hydroxytryptamine receptor 1A (Rattus norvegicus); assay: Effect on 5-hydroxytryptamine 1A receptor mediated inhibition of VIP-stimulated cAMP production at dose of 50 uM; format: functional; conditions: values are per cent of control; summary of the method: as §3
[13] = biological target: T2, 5-hydroxytryptamine receptor 1A (Rattus norvegicus); assay: as §2; format: functional; conditions: values are per cent of control; summary of the method: as §1; remark: listed apart in the source
[14] = biological target: T2, 5-hydroxytryptamine receptor 1A (Rattus norvegicus); conditions: 0.05 uM
[15] = biological target: T2, 5-hydroxytryptamine receptor 1A (Rattus norvegicus); assay: Effect on 5-hydroxytryptamine 1A receptor mediated inhibition of VIP-stimulated cAMP production at dose of 1 uM+ 1 uM 5-HT.; format: functional; conditions: values are per cent of control; summary of the method: as §3
[16] = biological target: T2, 5-hydroxytryptamine receptor 1A (Rattus norvegicus); assay: Effect on 5-hydroxytryptamine 1A receptor mediated inhibition of VIP-stimulated cAMP production at dose of 0.01 uM+ 1 uM 5-HT.; format: functional; conditions: values are per cent of control; summary of the method: as §1
[17] = biological target: T2, 5-hydroxytryptamine receptor 1A (Rattus norvegicus); assay: Effect on 5-hydroxytryptamine 1A receptor-mediated inhibition of VIP-stimulated cAMP production at dose of 1 uM+ 10 uM 5-HT.; format: functional; conditions: values are per cent of control; summary of the method: as §1

Compound | Ki [1] [nM] | response, % of control [2] [%] | response, % of control [3] | response, % of control [4] [%] | further results
CCCN(CCC)[C@H]1CCc2cccc(-c3ccco3)c2C1 | 1.8 | – | – | – | –
CCCN(CCC)[C@@H]1CCc2cccc(-c3cccs3)c2C1 | 8.4 | – | – | – | –
CCCN(CCC)[C@H]1CCc2c(F)ccc(-c3cccs3)c2C1 [listing 1 of 3 here] | 32.7 | – | – | – | –
CCCN(CCC)[C@H]1CCc2c(F)ccc(C(C)=O)c2C1 [listing 1 of 3 here] | – | 57 | 90% | 98 | response, % of control [5]: 97%
CCCN(CCC)[C@H]1CCc2c(F)cccc2C1 [listing 1 of 3 here] | 250 | – | – | – | –
CCCN(CCC)[C@@H]1CCc2c(F)ccc(OS(=O)(=O)C(F)(F)F)c2C1 [listing 1 of 3 here] | 18.5 | – | – | – | –
CCCN(CCC)[C@@H]1CCc2c(F)cccc2C1 [listing 1 of 3 here] | 136 | – | – | – | –
CCCN(CCC)[C@H]1CCc2c(F)ccc(C(C)=O)c2C1 [listing 2 of 3 here] | 13.6 | – | – | – | –
O=C1CC2(CCCC2)CC(=O)N1CCCCN1CCN(c2ncccn2)CC1 | – | 43 | 84% | 75 | response, % of control [6]: 64%; response, % of control [5]: 73%
CCCN(CCC)[C@@H]1CCc2c(F)ccc(C(C)=O)c2C1 [listing 1 of 3 here] | – | 60 | 99% | – | response, % of control [7]: 63%; response, % of control [8]: 63%; response, % of control [9]: 62%; response, % of control [5]: 61%; response, % of control [10]: 95%
CCCN(CCC)[C@@H]1CCc2cccc(O)c2C1 | – | 43 | 53% | 45 | response, % of control [5]: 47%
CCCN(CCC)[C@H]1CCc2c(F)ccc(OS(=O)(=O)C(F)(F)F)c2C1 [listing 1 of 2 here] | 490 | – | – | – | –
CCCN(CCC)[C@H]1CCc2c(F)ccc(-c3cccs3)c2C1 [listing 2 of 3 here] | 32.7 | – | – | – | –
CCCN(CCC)[C@@H]1CCc2c(F)ccc(C(C)=O)c2C1 [listing 2 of 3 here] | 6.9 | – | – | – | –
CCCN(CCCCN1C(=O)CC2(CCCC2)CC1=O)[C@H]1CCc2c(F)ccc(OS(=O)(=O)C(F)(F)F)c2C1 | 177 | 68 | – | 90 | response, % of control [11]: 98%; response, % of control [12]: 65%
CCCN(CCC)[C@H]1CCc2c(F)cccc2C1 [listing 2 of 3 here] | – | 61 | 85% | 86 | response, % of control [13]: 73%; response, % of control [12]: 86%
CCCN(CCCCN1C(=O)CC2(CCCC2)CC1=O)[C@@H]1CCc2c(F)ccc(OC)c2C1 | < 0.3 | 56 | – | 56 | response, % of control [11]: 62%; response, % of control [7]: 40%; response, % of control [12]: 41%
CCCN(CCCCN1C(=O)CC2(CCCC2)CC1=O)[C@H]1CCc2c(F)ccc(O)c2C1 | 18.2 | – | – | 91 | response, % of control [14]: 68%; response, % of control [11]: 95%; response, % of control [12]: 82%
CCCN(CCC)[C@H]1CCc2cccc(O)c2C1 | – | 43 | 74% | 61 | response, % of control [15]: 47%; response, % of control [5]: 62%
CCCN(CCCCN1C(=O)CC2(CCCC2)CC1=O)[C@@H]1CCc2c(F)ccc(C(C)=O)c2C1 | < 0.3 | 61 | – | 59 | response, % of control [11]: 50%; response, % of control [7]: 55%; response, % of control [12]: 48%

Compound | Ki [1] [nM] | response, % of control [2] [%] | response, % of control [3] | response, % of control [4] [%] | further results
CCCN(CCCCN1C(=O)CC2(CCCC2)CC1=O)[C@@H]1CCc2c(F)ccc(OS(=O)(=O)C(F)(F)F)c2C1 | 0.9 | 68 | – | 73 | response, % of control [11]: 98%; response, % of control [7]: 51%
CCCN(CCC)[C@H]1CCc2c(F)ccc(-c3cccs3)c2C1 [listing 3 of 3 here] | – | 57 | 99% | 96 | response, % of control [5]: 88%
CCCN(CCC)[C@@H]1CCc2c(F)ccc(OS(=O)(=O)C(F)(F)F)c2C1 [listing 2 of 3 here] | 18.5 | – | – | – | –
CCCN(CCC)[C@@H]1CCc2c(F)ccc(-c3cccs3)c2C1 [listing 1 of 3 here] | – | 60 | 98% | 93 | response, % of control [9]: 61%; response, % of control [6]: 58%; response, % of control [5]: 79%
CCCN(CCC)[C@@H]1CCc2c(F)cccc2C1 [listing 2 of 3 here] | – | – | 93% and 98% | 85 | response, % of control [16]: 60%; response, % of control [17]: 58%; response, % of control [12]: 78%; response, % of control [5]: 81%
CCCN(CCCCN1C(=O)CC2(CCCC2)CC1=O)[C@@H]1CCc2c(F)ccc(O)c2C1 | < 0.3 | 68 | – | 66 | response, % of control [11]: 72%; response, % of control [12]: 68%
CCCN(CCC)[C@@H]1CCc2c(F)ccc(O)c2C1 | – | 57 | 86% | 78 | response, % of control [5]: 61%
CCCN(CCC)[C@H]1CCc2cccc(-c3cccs3)c2C1 | 5.5 | – | – | – | –
CCCN(CCC)[C@@H]1CCc2c(F)ccc(-c3cccs3)c2C1 [listing 2 of 3 here] | 35 | – | – | – | –
CCCN(CCC)[C@@H]1CCc2c(F)ccc(C(C)=O)c2C1 [listing 3 of 3 here] | 6.9 | – | – | – | –
CCCN(CCC)[C@@H]1CCc2c(F)ccc(-c3cccs3)c2C1 [listing 3 of 3 here] | 35 | – | – | – | –
CCCN(CCC)[C@H]1CCc2c(F)cccc2C1 [listing 3 of 3 here] | 250 | – | – | – | –
CCCN(CCC)[C@@H]1CCc2cccc(S(=O)(=O)C(F)(F)F)c2C1 | 3.8 | – | – | – | –
CCCN(CCC)[C@H]1CCc2c(F)ccc(OS(=O)(=O)C(F)(F)F)c2C1 [listing 2 of 2 here] | 490 | – | – | – | –
CCCN(CCC)[C@@H]1CCc2cccc(-c3ccco3)c2C1 | 9.3 | – | – | – | –
CCCN(CCC)[C@H]1CCc2c(F)ccc(-c3ccco3)c2C1 | – | 56 | 100% | 98 | response, % of control [5]: 98%
CCCN(CCC)[C@H]1CCc2cccc(S(=O)(=O)C(F)(F)F)c2C1 | 9.5 | – | – | – | –
CCCN(CCC)[C@@H]1CCc2c(F)ccc(OS(=O)(=O)C(F)(F)F)c2C1 [listing 3 of 3 here] | – | 60 | 98% | 91 | response, % of control [9]: 48%; response, % of control [6]: 52%; response, % of control [5]: 61%
CCCN(CCC)[C@H]1CCc2c(F)ccc(C(C)=O)c2C1 [listing 3 of 3 here] | 13.6 | – | – | – | –
CCCN(CCC)[C@@H]1CCc2c(F)cccc2C1 [listing 3 of 3 here] | 136 | – | – | – | –
